Test [1] has as its target T1, Cannabinoid receptor 2 (Homo sapiens, UniProt P34972). As to the kind of experiment: Agonist activity at N-terminal Flag epitope tagged CB2 (unknown origin) expressed in HTLA cells assessed as increase of beta-arrestin recruitment by Tango assay. The test is classed as cell-based. The method in brief:
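β-arrestin Tango assay: HTLA cells transfected overnight with GPCR tango constructs, plated at 15,000 cells/well in DMEM with 1% dFBS, recovered ≥6 h. Drugs in Tango buffer (20 mM HEPES, 1x HBSS, pH 7.40) added overnight, full concentration-response (maximum 30 µM). BrightGlo reagent, 20 min room temperature in dark, luminescence read.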

Test [2] deals with T1, Cannabinoid receptor 2. The experiment in a line: Antagonist activity at N-terminal Flag epitope tagged CB2 (unknown origin) expressed in HTLA cells assessed as decrease in CP55940-induced beta-arrestin recruitment pretreated with non-selective cannabinoid receptor agonist CP55940 for 30 mins and measured after 20 mins by Tango assay. Type of test: cell-based.
Test [3] has as its target T2, Cannabinoid receptor 1 (Homo sapiens, UniProt P21554). The experiment in a line: Agonist activity at N-terminal Flag epitope tagged CB1 (unknown origin) expressed in HTLA cells assessed as increase of beta-arrestin recruitment by Tango assay. The test is classed as cell-based. The method in brief: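 HTLA cells transfected overnight with GPCR Tango constructs, plated at 15,000 cells/well in DMEM with 1% dFBS and allowed to recover at least 6 h. Compounds in Tango buffer (20 mM HEPES, 1x HBSS, pH 7.40) added overnight, full concentration-response up to 30 µM against CP-55,940 as reference agonist. BrightGlo reagent added for 20 min at room temperature in the dark, then luminescence read.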

Test [4] addresses T2, Cannabinoid receptor 1. The experiment in a line: Antagonist activity at N-terminal Flag epitope tagged CB1 (unknown origin) expressed in HTLA cells assessed as decrease in CP55940-induced beta-arrestin recruitment pretreated with non-selective cannabinoid receptor agonist CP55940 for 30 mins and measured after 20 mins by Tango assay. Type of test: cell-based.
For test [5], the target named is T2, Cannabinoid receptor 1. As to the kind of experiment: Displacement of [3H]CP55940 from recombinant human CB1R expressed in HEK293 cell membranes at 10 uM incubated for 90 mins relative to control.
Test [6] deals with T1, Cannabinoid receptor 2. The experiment in a line: Displacement of [3H]CP55940 from recombinant human CB2R expressed in HEK293 cell membranes at 10 uM incubated for 90 mins relative to control.
For a further test, the species on record is Homo sapiens. The experiment in a line: Selectivity index, ratio of Ki for recombinant human CB1R expressed in HEK293 cell membranes to Ki for recombinant human CB2R expressed in HEK293 cell membranes. The test is classed as cell-based.

29 molecules from ChEMBL document CHEMBL4364306, “Structure-activity relationships of thiazole and benzothiazole derivatives as selective cannabinoid CB2 agonists with in vivo anti-inflammatory properties” (Eur J Med Chem, 2019) can be followed below.

Structures are written as SMILES. Activity calls are given as the source filed them. The rule behind the calls is not given here. Bounds are passed on as bounds.

T1 sequence (P34972 whole entry): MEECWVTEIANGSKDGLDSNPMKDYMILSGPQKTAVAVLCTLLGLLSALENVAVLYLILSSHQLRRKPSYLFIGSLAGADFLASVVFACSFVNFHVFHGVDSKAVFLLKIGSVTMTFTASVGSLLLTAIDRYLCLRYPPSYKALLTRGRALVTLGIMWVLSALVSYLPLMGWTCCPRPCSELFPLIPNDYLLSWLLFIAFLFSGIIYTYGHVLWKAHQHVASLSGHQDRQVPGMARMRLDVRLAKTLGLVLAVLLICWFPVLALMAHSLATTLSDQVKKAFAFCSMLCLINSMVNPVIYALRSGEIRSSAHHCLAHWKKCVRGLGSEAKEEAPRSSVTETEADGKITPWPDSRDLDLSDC
T2 sequence (P21554 whole entry): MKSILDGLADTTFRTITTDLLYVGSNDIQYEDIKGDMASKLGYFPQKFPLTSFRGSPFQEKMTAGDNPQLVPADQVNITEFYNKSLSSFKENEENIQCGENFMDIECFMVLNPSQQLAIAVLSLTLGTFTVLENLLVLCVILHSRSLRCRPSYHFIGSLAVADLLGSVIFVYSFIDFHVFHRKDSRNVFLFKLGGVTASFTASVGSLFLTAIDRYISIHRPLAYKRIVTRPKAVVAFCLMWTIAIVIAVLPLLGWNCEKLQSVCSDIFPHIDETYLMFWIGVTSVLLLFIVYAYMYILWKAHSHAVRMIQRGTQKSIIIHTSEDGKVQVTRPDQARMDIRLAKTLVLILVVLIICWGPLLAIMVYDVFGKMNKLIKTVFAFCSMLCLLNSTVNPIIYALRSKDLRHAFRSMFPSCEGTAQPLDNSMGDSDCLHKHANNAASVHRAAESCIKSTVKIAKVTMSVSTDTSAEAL

For the molecule `Cc1nc(-c2ccccc2)sc1C(=O)NCc1ccc(F)cc1`, the EC50 at Cannabinoid receptor 2 [1], on Cannabinoid receptor 2 [2], on Cannabinoid receptor 1 [3] and on Cannabinoid receptor 1 [4] was over 30 µM throughout. The outcome on Cannabinoid receptor 1 [5] and on Cannabinoid receptor 2 [6] was Active.

Take `Cc1nc(C)c(C(=O)NC2CCCc3ccccc32)s1` (stereo not given): the concentration giving a half-maximal response (EC50) at Cannabinoid receptor 2 [1] is over 30 µM; at Cannabinoid receptor 2 [2], 0.437 µM; at Cannabinoid receptor 1 [3] it was over 30 µM; at Cannabinoid receptor 1 [4], 1.17 µM. Also, the result at Cannabinoid receptor 1 [5] and at Cannabinoid receptor 2 [6] was Active.

For `Cc1nc(-c2ccccc2)sc1C(=O)NC1CCCCC1`, the EC50 on Cannabinoid receptor 2 [1], on Cannabinoid receptor 2 [2], at Cannabinoid receptor 1 [3] and at Cannabinoid receptor 1 [4] was over 30 µM in each case. Moreover, the result at Cannabinoid receptor 1 [5] and at Cannabinoid receptor 2 [6] was Active.

In the case of `Cc1nc(-c2ccccc2)sc1C(=O)NC1CC1`, the EC50 at Cannabinoid receptor 2 [1], at Cannabinoid receptor 2 [2], on Cannabinoid receptor 1 [3] and at Cannabinoid receptor 1 [4] was over 30 µM in each case. The outcome on Cannabinoid receptor 1 [5] and at Cannabinoid receptor 2 [6] was Active.

Take `O=C(NC12CC3CC(CC(C3)C1)C2)c1nc2ccccc2s1`: the Ratio Ki in the test listed under Homo sapiens was over 121. Moreover, the EC50 on Cannabinoid receptor 2 [1], at Cannabinoid receptor 2 [2], at Cannabinoid receptor 1 [3] and at Cannabinoid receptor 1 [4] was over 30 µM throughout. In addition, the outcome at Cannabinoid receptor 1 [5] and at Cannabinoid receptor 2 [6] was Active.

`O=C(NCC1CCCCC1)c1nc2ccccc2s1`: in the test listed under Homo sapiens, the Ratio Ki is over 7. For the same molecule, the EC50 at Cannabinoid receptor 2 [1], on Cannabinoid receptor 2 [2], at Cannabinoid receptor 1 [3] and at Cannabinoid receptor 1 [4] was over 30 µM in each case. The outcome on Cannabinoid receptor 1 [5] and at Cannabinoid receptor 2 [6] was Active.

With `O=C(Nc1ccc2ccccc2c1)c1nc2ccccc2s1`, the EC50 at Cannabinoid receptor 2 [1], on Cannabinoid receptor 2 [2], at Cannabinoid receptor 1 [3] and at Cannabinoid receptor 1 [4] was over 30 µM in each case. The outcome on Cannabinoid receptor 1 [5] and at Cannabinoid receptor 2 [6] was Active.

For the molecule `Cc1nc(-c2ccccc2)sc1C(=O)N1CCOCC1`, the Ratio Ki in the test filed under Homo sapiens was over 3. In addition, the EC50 at Cannabinoid receptor 2 [1], at Cannabinoid receptor 2 [2], on Cannabinoid receptor 1 [3] and on Cannabinoid receptor 1 [4] was over 30 µM throughout. Also, the result on Cannabinoid receptor 1 [5] and at Cannabinoid receptor 2 [6] was Active.

Turning to `Cc1nc(-c2ccccc2)sc1C(=O)NC1CCCC1`, the 50% effective concentration (EC50) at Cannabinoid receptor 2 [1], on Cannabinoid receptor 2 [2], at Cannabinoid receptor 1 [3] and at Cannabinoid receptor 1 [4] was over 30 µM throughout. The outcome on Cannabinoid receptor 1 [5] and at Cannabinoid receptor 2 [6] was Active.

For `O=C(NCc1ccccc1)c1nc2ccccc2s1`, the EC50 on Cannabinoid receptor 2 [1], on Cannabinoid receptor 2 [2], at Cannabinoid receptor 1 [3] and at Cannabinoid receptor 1 [4] was over 30 µM each time. Also, the outcome on Cannabinoid receptor 1 [5] and at Cannabinoid receptor 2 [6] was Active.

As for `O=C(Nc1cccc2ccccc12)c1nc2ccccc2s1`, the EC50 on Cannabinoid receptor 2 [1], on Cannabinoid receptor 2 [2], at Cannabinoid receptor 1 [3] and on Cannabinoid receptor 1 [4] was over 30 µM in each case. The outcome at Cannabinoid receptor 1 [5] and on Cannabinoid receptor 2 [6] was Active.

With `O=C(NC1CCCc2ccccc21)c1nc2ccccc2s1` (stereo not given), in the test listed under Homo sapiens, the Ratio Ki stood at 3. Further, the EC50 at Cannabinoid receptor 2 [1], on Cannabinoid receptor 2 [2], on Cannabinoid receptor 1 [3] and on Cannabinoid receptor 1 [4] was over 30 µM throughout. Besides, the result on Cannabinoid receptor 1 [5] and at Cannabinoid receptor 2 [6] was Active.

With `Cc1nc(-c2ccccc2)sc1C(=O)NCc1ccccc1Cl`, the EC50 on Cannabinoid receptor 2 [1], on Cannabinoid receptor 2 [2], on Cannabinoid receptor 1 [3] and at Cannabinoid receptor 1 [4] was over 30 µM each time. Besides, the outcome at Cannabinoid receptor 1 [5] and at Cannabinoid receptor 2 [6] was Active.

On to `Cc1nc(-c2ccccc2)sc1C(=O)NC12CC3CC(CC(C3)C1)C2`, for which the Ratio Ki in the test listed under Homo sapiens is over 22. Moreover, the EC50 at Cannabinoid receptor 2 [1], on Cannabinoid receptor 2 [2], on Cannabinoid receptor 1 [3] and at Cannabinoid receptor 1 [4] was over 30 µM throughout. Moreover, the result on Cannabinoid receptor 1 [5] and at Cannabinoid receptor 2 [6] was Active.

In the case of `Cc1nc(-c2ccccc2)sc1C(=O)NC1CCCc2ccccc21` (stereo not given), the Ratio Ki in the test listed under Homo sapiens was over 4. Besides, the EC50 at Cannabinoid receptor 2 [1], on Cannabinoid receptor 2 [2], on Cannabinoid receptor 1 [3] and on Cannabinoid receptor 1 [4] was over 30 µM each time. Further, the result at Cannabinoid receptor 1 [5] and at Cannabinoid receptor 2 [6] was Active.

On to `O=C(NCc1ccccc1Cl)c1nc2ccccc2s1`, for which the Ratio Ki in the test filed under Homo sapiens is over 9. The EC50 on Cannabinoid receptor 2 [1] was 3.31 µM; at Cannabinoid receptor 2 [2], over 30 µM; at Cannabinoid receptor 1 [3] it was over 30 µM; at Cannabinoid receptor 1 [4], over 30 µM. Moreover, the result at Cannabinoid receptor 1 [5] and on Cannabinoid receptor 2 [6] was Active.

For the molecule `CCCCNC(=O)c1sc(-c2ccccc2)nc1C`, the EC50 on Cannabinoid receptor 2 [1], at Cannabinoid receptor 2 [2], on Cannabinoid receptor 1 [3] and at Cannabinoid receptor 1 [4] was over 30 µM in each case. The outcome on Cannabinoid receptor 1 [5] and at Cannabinoid receptor 2 [6] was Active.

With `CCCCCn1/c(=N/C(=O)c2ccc(C(F)(F)F)cc2)sc2ccccc21`, in the test listed under Homo sapiens, the Ratio Ki came out at 393. For the same molecule, the EC50 at Cannabinoid receptor 2 [1] was 2.51 µM; on Cannabinoid receptor 2 [2] it was over 30 µM; on Cannabinoid receptor 1 [3], over 30 µM; at Cannabinoid receptor 1 [4], over 30 µM. Moreover, the result on Cannabinoid receptor 1 [5] and on Cannabinoid receptor 2 [6] was Active.

In the case of `O=C(Nc1nc2ccccc2s1)c1ccc(C(F)(F)F)cc1`, the EC50 at Cannabinoid receptor 2 [1], on Cannabinoid receptor 2 [2], on Cannabinoid receptor 1 [3] and on Cannabinoid receptor 1 [4] was over 30 µM throughout. Also, the result on Cannabinoid receptor 1 [5] and on Cannabinoid receptor 2 [6] was Active.

In the case of `Cc1nc(C(C)(C)C)sc1C(=O)NC12CC3CC(CC(C3)C1)C2`, the Ratio Ki in the test listed under Homo sapiens is over 25. In addition, the 50% effective concentration (EC50) at Cannabinoid receptor 2 [1] was 3.98 µM; on Cannabinoid receptor 2 [2], over 30 µM; on Cannabinoid receptor 1 [3], over 30 µM; at Cannabinoid receptor 1 [4], over 30 µM. In addition, the result on Cannabinoid receptor 1 [5] and at Cannabinoid receptor 2 [6] was Active.

With `O=C(Nc1nc2ccccc2s1)c1cccc(C(F)(F)F)c1`, the 50% effective concentration (EC50) at Cannabinoid receptor 2 [1], at Cannabinoid receptor 2 [2], on Cannabinoid receptor 1 [3] and at Cannabinoid receptor 1 [4] was over 30 µM throughout. The result on Cannabinoid receptor 1 [5] and on Cannabinoid receptor 2 [6] was Active.

For the molecule `O=C(Nc1nc2ccccc2s1)c1cccc2ccccc12`, the Ratio Ki in the test filed under Homo sapiens is over 7. For the same molecule, the EC50 at Cannabinoid receptor 2 [1], at Cannabinoid receptor 2 [2], at Cannabinoid receptor 1 [3] and on Cannabinoid receptor 1 [4] was over 30 µM each time. Also, the outcome on Cannabinoid receptor 1 [5] and on Cannabinoid receptor 2 [6] was Active.

For the molecule `Cc1nc(-c2ccccc2)sc1C(=O)NCc1ccccc1F`, the EC50 on Cannabinoid receptor 2 [1], on Cannabinoid receptor 2 [2], on Cannabinoid receptor 1 [3] and on Cannabinoid receptor 1 [4] was over 30 µM throughout. The outcome on Cannabinoid receptor 1 [5] and on Cannabinoid receptor 2 [6] was Active.

Consider `O=C(Nc1nc2ccccc2s1)C12CC3CC(CC(C3)C1)C2`, for which the Ratio Ki in the test filed under Homo sapiens is over 36. In addition, the EC50 on Cannabinoid receptor 2 [1], at Cannabinoid receptor 2 [2], on Cannabinoid receptor 1 [3] and on Cannabinoid receptor 1 [4] was over 30 µM each time. Besides, the outcome on Cannabinoid receptor 1 [5] and at Cannabinoid receptor 2 [6] was Active.

With `Cc1nc(C)c(C(=O)NCc2ccccc2)s1`, the concentration giving a half-maximal response (EC50) at Cannabinoid receptor 2 [1], at Cannabinoid receptor 2 [2], at Cannabinoid receptor 1 [3] and on Cannabinoid receptor 1 [4] was over 30 µM throughout. Further, the result at Cannabinoid receptor 1 [5] and on Cannabinoid receptor 2 [6] was Active.

For the molecule `CCCCCCNC(=O)c1sc(-c2ccccc2)nc1C`, the EC50 at Cannabinoid receptor 2 [1], on Cannabinoid receptor 2 [2], on Cannabinoid receptor 1 [3] and on Cannabinoid receptor 1 [4] was over 30 µM in each case. Besides, the outcome on Cannabinoid receptor 1 [5] and on Cannabinoid receptor 2 [6] was Active.

With `Cc1ccc(Cn2nc(C(=O)N[C@@H]3C(C)(C)[C@@H]4CC[C@@]3(C)C4)cc2-c2ccc(Cl)c(C)c2)cc1`, the outcome on Cannabinoid receptor 1 [5] was Active.

Take `Cc1nc(-c2ccccc2)sc1C(=O)NCC1CCCCC1`: the EC50 on Cannabinoid receptor 2 [1], at Cannabinoid receptor 2 [2], at Cannabinoid receptor 1 [3] and on Cannabinoid receptor 1 [4] was over 30 µM throughout. The outcome on Cannabinoid receptor 1 [5] and at Cannabinoid receptor 2 [6] was Active.

As for `Cc1nc(-c2ccccc2)sc1C(=O)NCc1ccccc1`, the EC50 on Cannabinoid receptor 2 [1], on Cannabinoid receptor 2 [2], at Cannabinoid receptor 1 [3] and on Cannabinoid receptor 1 [4] was over 30 µM in each case. Further, the outcome on Cannabinoid receptor 1 [5] and at Cannabinoid receptor 2 [6] was Active.
